From article PMC3139708 (Nature chemical biology, 2011)
Entries after “also recorded” stand apart in the source; their conditions may differ. Where a SMILES comes first, the peptide text is derived from it. [ ]: non-standard residue; d: D form. βAla = NCCC(=O)O

How the values were obtained:
FKBP(F36V) = FKBP(F36V) (Homo sapiens, UniProt P62942, F37V); experiment: Fluorescence polarization competition binding against Fl-SLF; conditions: polarization signal; Fl-SLF 1 nM, FKBP(F36V) 100 nM
In short: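 Purified FKBP(F36V) and fluorescent Shield-1 analog Fl-SLF were held at fixed concentrations and incubated with a titration of synthetic test peptide. Tracer displacement was read as the decrease in fluorescence polarization.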

YFP-LID [1] = experiment: Shield-dependent degradation of YFP-LID in NIH3T3 cells, flow cytometry; assay type: cell-based
In short: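 NIH3T3 cells were stably retrovirally transduced with YFP-FKBP(F36V) plus the 19-residue C-terminal peptide, with IRES-HcRed as infection marker. They were plated at 1 × 10⁵ per well and given vehicle or Shield-1 (1 pM–1 μM, or 1 μM for 24 h), then trypsinised. YFP was read by flow cytometry (typically 10,000 events) against untransduced-cell autofluorescence. Error bars are s.d. from at least two experiments.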

YFP-LID [2] = experiment: Time course of YFP-LID degradation and recovery in NIH3T3 cells, flow cytometry; assay type: cell-based; conditions: NIH3T3, absence of cycloheximide
In short: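 Stably transduced NIH3T3 cells expressing YFP-LID were plated at 1 × 10⁵ cells/well. For degradation, Shield-1 was added and cells were sampled at various times. For recovery, Shield-1 was removed by changing to fresh growth medium containing 5 μM recombinant FKBP(F36V) at set times before analysis. YFP was read by flow cytometry, and the maximum fluorescence was set to 100%.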

[3] = test system: YFP-LID fusion proteins in HeLa cells; experiment: YFP-LID degradation in transiently transfected HeLa cells; assay type: cell-based; conditions: 24 hours Shield-1
[4] = test system: YFP-LID fusion proteins in U2OS cells; experiment: YFP-LID degradation in transiently transfected U2OS cells; assay type: cell-based; conditions: 24 hours Shield-1
YFP = experiment: Stability of YFP fused directly to the 19-residue peptide or its truncations; assay type: cell-based; conditions: 1 μM Shield-1, 24 h, flow cytometry
In short: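 The 19-residue peptide was fused directly to YFP, without FKBP, and stably transduced into NIH3T3 cells by retrovirus. Cells were plated at 1 × 10⁵ per well, treated with vehicle or 1 μM Shield-1 for 24 h, trypsinised and analysed by flow cytometry (typically 10,000 events). Error bars are s.d. from at least two experiments.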

[5] = test system: transcription factors fused to LID (Oct4, Klf4, Sox2, Myc, Lin28, Nanog); assay type: cell-based, human; Nanog mouse; conditions: 2 μM Shield-1, 24 h, NIH3T3, immunoblot
In short: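 LID was fused to the C-terminus of each of six transcription factors. Each was retrovirally transduced into NIH3T3 cells separately (4 μg/mL polybrene, 4 h, 37 °C; 24–36 h integration) in DMEM with 10% donor bovine serum. Cells got vehicle or 2 μM Shield-1 for 24 h. Lysates were immunoblotted with anti-Oct4, anti-Klf4, anti-HA (Sox2, Myc, Lin28) or anti-Flag (Nanog). α-Tubulin was the loading control; untransduced cells were the reference.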

Oct4-LID = experiment: Reprogramming of MEFs; assay type: cell-based, murine embryonic fibroblasts; conditions: 2 μM Shield-1 from day 3 post-infection
In short: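 Fibroblasts came from transgenic mice carrying GFP driven by the Oct4 promoter. They were retrovirally transduced with Sox2, Myc, Klf4 and Oct4-LID, with untagged Oct4 as comparison. Vehicle or 2 μM Shield-1 was added on day 3 post-infection, and alkaline phosphatase staining was done on day 14. GFP-positive cells were moved to fresh feeder layer on day 19 and stained with APC anti-SSEA-1 on day 24.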

actin-GFP-LID = experiment: Depletion of β-actin-AcGFP-LID in NIH3T3 cells, fluorescence microscopy; assay type: cell-based, human; conditions: 2 μM Shield-1, 24 hours
In short: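 NIH3T3 fibroblasts were retrovirally co-transduced (4 μg/mL polybrene, 4 h, 37 °C; then 24–36 h in growth medium) with human β-actin fused to Aequorea coerulescens GFP plus LID, and with β-actin-mCherry to mark microfilaments. Cells were cultured ± Shield-1, and green and red actin filaments were imaged by epifluorescence microscopy with a 40x objective.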

YFP-LID [6] = experiment: Simultaneous use of LID and DD systems in NIH3T3 cells: YFP-LID; assay type: cell-based; conditions: various concentrations of Shield-1, 24 h, flow cytometry and microscopy
In short: (§1)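 NIH3T3 cells stably co-transduced with YFP-LID and DD-mCherry were plated at 1 × 10⁵ cells/well. They were exposed to a range of Shield-1 concentrations for 24 h, then detached with trypsin-EDTA. YFP and mCherry were read in their respective channels by flow cytometry (typically 10,000 events) and by epifluorescence microscopy.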

DD-mCherry = experiment: Simultaneous use of LID and DD systems in NIH3T3 cells: DD-mCherry; assay type: cell-based; conditions: various concentrations of Shield-1, 24 h, flow cytometry and microscopy
In short: as §1

[7] = test system: YFP-FKBP(F36V)-degron-LPLPLP fusions (CL1, CyclinB, encephalomyocarditis virus degron); assay type: cell-based; conditions: NIH3T3, flow cytometry
FKBP domain = conditions: ref [18],[26]; cited from earlier work
FKBP = conditions: relative to Shield-1; ref [19]; cited from earlier work

Sequence of FKBP(F36V) (P62942 whole entry F37V): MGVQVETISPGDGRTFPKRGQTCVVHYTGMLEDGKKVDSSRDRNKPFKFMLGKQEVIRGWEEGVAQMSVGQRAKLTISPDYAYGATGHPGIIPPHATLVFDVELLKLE

**Q.** With `CC(C)C[C@H](NC(=O)[C@H](CC(C)C)NC(=O)[C@@H](NC(=O)[C@@H](NC(=O)CNC(=O)[C@H](CCC(=O)O)NC(=O)[C@H](C)NC(=O)[C@@H](NC(=O)[C@H](CCC(=O)O)NC(=O)[C@H](CCC(=O)O)NC(=O)[C@@H](NC(=O)CNC(=O)[C@H](CCCNC(=N)N)NC(=O)[C@@H](NC(=O)CCN)[C@@H](C)O)C(C)C)C(C)C)C(C)C)C(C)C)C(=O)N[C@@H](CCCNC(=N)N)C(=O)N[C@@H](CCCNC(=N)N)C(=O)N[C@@H](CCCNC(=N)N)C(=O)NCC(=O)N[C@@H](CC(N)=O)C(=O)O` [19-residue peptide] (H-[βAla]TRGVEEVAEGVVLLRRRGN-OH; N-terminus and C-terminus assumed) as the molecule, how does the “displacement of tracer Fl-SLF from FKBP” value (FKBP(F36V)) read?
**A.** dose-dependent decrease in polarization signal

**Q.** Which “YFP fluorescence levels in Shield-treated cells above the background autofluorescence” value (YFP-LID [1]; relative to untransduced NIH3T3 cells, flow cytometry) does the source give for `CC[C@H](C(=O)N1CCCC[C@H]1C(=O)O[C@H](CCc1ccc(OC)c(OC)c1)c1cccc(OCCN2CCOCC2)c1)c1cc(OC)c(OC)c(OC)c1` [Shield-1] here?
**A.** 10-20%

**Q.** And the “time for YFP levels to be reduced 50% upon addition of Shield-1” value (YFP-LID [2])?
**A.** 45 min

**Q.** And the “degradation of YFP-LID fusion proteins” value [3]?
**A.** could be degraded in transient transfected HeLa and U2OS cells

**Q.** And the “degradation of YFP-LID fusion proteins” value [4]?
**A.** could be degraded in transient transfected HeLa and U2OS cells

**Q.** And the “effect of Shield-1 on the stability of YFP-19mer” value (YFP)?
**A.** this instability is not affected by Shield-1; also recorded: no effect on the stability of this fusion

**Q.** What about the “degradation of LID-fused transcription factors” value [5] of the same molecule?
**A.** all degraded in a Shield-1 dependent manner

**Q.** And the “reprogramming to iPS cells of cells expressing Oct4-LID in the presence of Shield-1” value (Oct4-LID)?
**A.** unable to undergo reprogramming to iPS cells

**Q.** And the “GFP fluorescence of β-actin-GFP-LID after Shield-1” value (actin-GFP-LID)?
**A.** GFP fluorescence was absent

**Q.** And the “YFP-LID level” value (YFP-LID [6])?
**A.** dose-dependent depletion of YFP-LID

**Q.** What about the “mCherry (DD-mCherry) level” value (DD-mCherry) of the same molecule?
**A.** simultaneous stabilization of mCherry

**Q.** And the “stability of YFP-FKBP-degron-LPLPLP fusions with Shield-1” value [7]?
**A.** an increase in fluorescence was observed

**Q.** And the “affinity for the FKBP domain” value (FKBP domain)?
**A.** sub-nanomolar

**Q.** For `CCC(CC)NC(=O)N1CCCC[C@H]1C(=O)O[C@H](CCc1ccc(OC)c(OC)c1)c1cccc(OCCN2CCOCC2)c1` [Shield-2], which “destabilization of the LID domain” value (YFP-LID [1]; NIH3T3 cells, compared with Shield-1) is on record?
**A.** can also destabilize the LID domain although with slightly reduced potency

**Q.** And the “binding potency for FKBP” value (FKBP)?
**A.** less potent binding ligand for FKBP
